From PubChem
Hits are enriched below; roughly 2.5% of the tested compounds scored in any of these assays.
FN deposition inh – fibronectin deposition inhibition; AH1F fibroblasts, Alexa488-fibronectin deposition fluorescence, overnight; inhibition, % at 12.6 µM; 350,000 tested, 0.086% active;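 active means mean inhibition across replicates of 30% or more, regardless of how many single replicates reach that level; inconclusive means mean under 30% yet at least half of replicates reach 30%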;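 further: positive control wells lacked labelled fibronectin entirely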
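Assay system: AH1F fibroblasts / Quantity: 10000 cells per well / Medium: DMEM plus 2% serum, read in PBS / Reagent: labelled fibronectin 24 nM / Dosing: single dose, pinned / Times: 1 h cell attachment, overnight exposure to compound and label / Signal: fluorescence, ex 485 nm, em 525 nm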
N-glyco inh – blocks N-linked glycosylation in D54 reporter cells. D54 ERlucT glycosylation luciferase reporter, 24 h; percent of 100 nM tunicamycin response. reporter increase, % at 12.5 µM. AID 588692. 360,000 tested, 0.23% active;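 active means mean luciferase reporter signal, scaled so untreated is 0 and the glycosylation-blocking control 100, at or above a set limit in every replicate; inconclusive means mean reaches the limit but not every replicate does; inactive means mean below the limit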;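 further: luciferase carries N-glycosylation sites so blocking glycosylation raises the light; 0% = median of neutral control wells and 100% = median of 100 nM tunicamycin wells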
HIV Env fusion – blocks HIV Env-driven cell-cell fusion; AID 651610; 360,000 tested, 1.1% active; HeLa-JRFL Env/CEM21 cell fusion, luciferase; inhibition, % at 12.3 µM;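 active means mean replicate inhibition score of at least 50 and every replicate individually at or above 50; inconclusive means only one of the two criteria met; inactive means mean below 50 and not all replicates reaching 50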;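 further: 0% = plate neutral controls and 100% = maraviroc near 300 nM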
PAX8 inh HTS – PAX8 transcriptional activity inhibition | RMG-I TPO-luciferase reporter, SteadyGlo, 24 h | 360,000 tested, 1.2% active | inhibition, % at 12.6 µM;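 active means mean replicate inhibition at least 60% with every replicate also reaching 60%; inconclusive means only one of the two criteria is met; inactive means mean below 60% and not all replicates reaching 60%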;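 further: luciferase light reporting Pax8 driven TPO promoter activity; plate controls were median of neutral control wells for no effect and mitoxantrone controls for full effect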
MLL AF4-AF9 inh – MLL-AF4/AF9 protein interaction inhibition | AlphaScreen, biotin-AF4 peptide binding to FLAG-AF9 | P42568 | inhibition, % at 10 µM | 350,000 tested, 0.47% active;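 active means every replicate reaching a set inhibition limit, whatever the replicate mean, cut at about 25% in these data; inconclusive means mean inhibition reaches that limit but some replicates miss it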;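 further: 0% = plate neutral control median and 100% = total signal loss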
Target sequence (P42568 whole entry, looked up): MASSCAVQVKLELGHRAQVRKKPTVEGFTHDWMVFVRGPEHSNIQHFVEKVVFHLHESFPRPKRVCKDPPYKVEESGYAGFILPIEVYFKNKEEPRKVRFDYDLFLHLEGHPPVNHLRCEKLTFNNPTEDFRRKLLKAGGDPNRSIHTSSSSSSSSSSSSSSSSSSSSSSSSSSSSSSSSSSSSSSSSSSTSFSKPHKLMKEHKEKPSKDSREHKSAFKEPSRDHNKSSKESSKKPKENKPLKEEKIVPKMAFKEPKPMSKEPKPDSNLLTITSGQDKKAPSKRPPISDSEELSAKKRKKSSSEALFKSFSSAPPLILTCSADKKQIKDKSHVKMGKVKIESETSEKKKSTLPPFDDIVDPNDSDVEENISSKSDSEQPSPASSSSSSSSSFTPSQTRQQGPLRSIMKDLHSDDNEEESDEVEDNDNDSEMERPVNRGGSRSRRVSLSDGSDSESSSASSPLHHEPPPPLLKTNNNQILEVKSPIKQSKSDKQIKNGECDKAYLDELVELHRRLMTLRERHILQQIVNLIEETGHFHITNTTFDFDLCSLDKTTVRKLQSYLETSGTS
EWS-Fli inh – EWS/Fli transcriptional activity inhibition; inhibition, % at 12.6 µM; 350,000 tested, 0.67% active; A673 NR0B1-luciferase reporter, viability-normalised;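 active means mean inhibition of at least 50% after viability correction, with every replicate also passing that limit; inconclusive means mean reaches 50% but only one of two replicates passes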;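 further: firefly luciferase signal divided by Alamar Blue viability fluorescence both relative to DMSO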
The depositor's hits bear a star; [ ] = remark or other dose.

OCCN=c1cc(-c2ccccc2)oc2ccc(Cl)cc12 was read as N-glyco inh 50.0*.
`C[C@@H]1CN([C@H](C)CO)C(=O)Cc2cc(NS(C)(=O)=O)ccc2O[C@H]1CN(C)Cc1ccc2c(c1)OCO2` gave FN deposition inh -1.3, HIV Env fusion 16.0[16.7 µM], PAX8 inh HTS 3.5, MLL AF4-AF9 inh -3.0 and EWS-Fli inh -0.1.
For N#CC(C#N)=C1C=CC=CN1/C(=C\c1ccco1)C(=O)c1ccccc1 the results were FN deposition inh 25.8, N-glyco inh -16.3, HIV Env fusion -308.8, PAX8 inh HTS 121.9*, MLL AF4-AF9 inh 14.3 and EWS-Fli inh 78.3*.
`O=C(CSc1ncccc1-c1nc2ccccc2[nH]1)N1CCc2ccccc21` gave FN deposition inh -5.2, N-glyco inh -5.6, PAX8 inh HTS 89.8*, MLL AF4-AF9 inh 2.9 and EWS-Fli inh -47.7.
`C[C@@H]1CN([C@@H](C)CO)C(=O)c2cc(NS(=O)(=O)c3ccccc3)ccc2O[C@@H](C)CCCCO[C@H]1CN(C)C(=O)Nc1ccc(C(F)(F)F)cc1` gave FN deposition inh -18.6, PAX8 inh HTS -14.4, MLL AF4-AF9 inh -1.8 and EWS-Fli inh -7.4.
O[C@H]1C[C@H](c2ccc(Cl)cc2)N(Cc2cccs2)C[C@@H]1n1cc(-c2ccc(F)cc2)nn1 was read as N-glyco inh -2.4, PAX8 inh HTS 2.7, MLL AF4-AF9 inh 1.5 and EWS-Fli inh 14.9.
Screening CN1c2ccc(-c3ccccc3)cc2[C@@H]2[C@@H](CCN2C(=O)c2ccccc2)[C@@H]1CO returned FN deposition inh -15.9, PAX8 inh HTS -15.2, MLL AF4-AF9 inh 6.9 and EWS-Fli inh 1.8.
`O=S(=O)(Nc1cccc2cccnc12)c1ccccc1` gave FN deposition inh 11.0, N-glyco inh -15.8, HIV Env fusion 2.2, PAX8 inh HTS 105.4*, MLL AF4-AF9 inh 2.5 and EWS-Fli inh 70.5*.
Screening CCOC(=O)C1CCN(C(=O)c2oc3ccc(S(=O)(=O)N4CC(C)CC(C)C4)cc3c2C)CC1 (stereo not drawn) returned FN deposition inh -5.2, N-glyco inh -1.5, HIV Env fusion -7.6 and PAX8 inh HTS 13.9.
`CCOC(=O)c1ccc2ncc(C(=O)OCC)c(Nc3ccc(N4CCOCC4)cc3)c2c1` gave FN deposition inh 5.4, N-glyco inh -18.9, HIV Env fusion 14.7, PAX8 inh HTS 9.3, MLL AF4-AF9 inh 25.6* and EWS-Fli inh -5.9.
CC(=O)N1N=C(c2ccc(C(C)(C)C)cc2)OC1(C)C was read as FN deposition inh 0.4, N-glyco inh 1.4, PAX8 inh HTS 70.1*, MLL AF4-AF9 inh -4.7 and EWS-Fli inh 16.0.
For C[C@H]1CN([C@@H](C)CO)C(=O)c2cccc(NC(=O)NC3CCCCC3)c2O[C@@H]1CN(C)S(=O)(=O)c1ccc(F)cc1 the results were FN deposition inh -9.9, PAX8 inh HTS 10.3, MLL AF4-AF9 inh -1.2 and EWS-Fli inh 0.1.
`C=CC[C@H](CC(=O)N(CCO)Cc1ccccc1)C(=O)N[C@H](COC(=O)[C@@H](CC=C)Cc1ccc(F)cc1)Cc1ccccc1` gave FN deposition inh -4.4, N-glyco inh -5.3, HIV Env fusion inconclusive, PAX8 inh HTS 80.0*, MLL AF4-AF9 inh 3.6 and EWS-Fli inh 0.1.
For COc1ccc2c3c(n(C)c2c1)[C@H](CO)NCC31CCN(C(=O)c2cccc(F)c2)CC1 the results were MLL AF4-AF9 inh 1.3 and EWS-Fli inh -5.8.
`COc1ccc2cc3c(N)nn(C(=O)c4cccc(F)c4)c3nc2c1` gave FN deposition inh 4.0, N-glyco inh -9.2, HIV Env fusion inconclusive, PAX8 inh HTS -14.3, MLL AF4-AF9 inh 5.9 and EWS-Fli inh -22.3.
COc1ccc(-n2c(-c3ccccc3)c[n+]3c2CCC3)cc1 was read as FN deposition inh -9.3, N-glyco inh 1.2, HIV Env fusion -3.2, PAX8 inh HTS 45.2, MLL AF4-AF9 inh -0.3 and EWS-Fli inh 16.8.
For CCN1[C@H](C(=O)NCC2CC2)[C@@H](CO)[C@@H]2Cn3c(ccc(-c4ccccc4OC)c3=O)[C@@H]21 the results were PAX8 inh HTS -12.9, MLL AF4-AF9 inh -3.0 and EWS-Fli inh -2.3.
Screening O=C(CNC1CCCC1)Nc1ccc(N2CCCCCC2)cc1 returned FN deposition inh -8.8, N-glyco inh -9.2, HIV Env fusion 8.7, PAX8 inh HTS 12.5, MLL AF4-AF9 inh 43.5* and EWS-Fli inh 8.0.
For O=C(c1cccnc1)N1CC[C@@H]2[C@H](CO)Nc3ccc(C#Cc4cccnc4)cc3[C@@H]21 the results were FN deposition inh 0.4, PAX8 inh HTS -4.1, MLL AF4-AF9 inh -2.9 and EWS-Fli inh -5.9.
